Results reported in ChEMBL document CHEMBL1811814, “Synthesis and evaluation of indole, pyrazole, chromone and pyrimidine based conjugates for tumor growth inhibitory activities--development of highly efficacious cytotoxic agents” (Eur J Med Chem, 2010).

Key:
Format in all cases: functional
[1] = test system: HCT-15; assay: Growth inhibition of human HCT15 cells
[2] = test system: MDA-MB-435; assay: Growth inhibition of human MDA-MB-435 cells
[3] = test system: UACC-257; assay: Growth inhibition of human UACC257 cells assessed tumor cell growth at 10^-5 M; parameters: scale not given: the % may be the effect or the level left
Procedure, shortened: (§1)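 Single-dose screen at 10^-5 M across the 60 human tumor cell line panel, run to NCI standards. The value is the percent growth of each cell line in the presence of compound. Compounds active at this dose moved on to five-concentration testing (10^-4 to 10^-8 M).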

[4] = test system: MDA-MB-231; assay: Growth inhibition of human MDA-MB-231 cells assessed tumor cell growth at 10^-5 M; parameters: scale not given: the % may be the effect or the level left
Procedure, shortened: (§2)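 NCI 60-human-tumor-cell-line panel screen. Each compound was tested at a single concentration of 10^-5 M, and percent growth of tumor cells was recorded for each cell line. Growth inhibition was expressed from these percent-growth values.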

[5] = test system: PC-3; assay: Growth inhibition of human PC3 cells
[6] = test system: MDA-MB-468; assay: Growth inhibition of human MDA-MB-468 cells
[7] = test system: OVCAR-4; assay: Growth inhibition of human OVCAR4 cells assessed tumor cell growth at 10^-5 M; parameters: scale not given: the % may be the effect or the level left; procedure, shortened: as §2
[8] = test system: DU-145; assay: Growth inhibition of human DU145 cells
[9] = test system: MDA-MB-468; assay: Growth inhibition of human MDA-MB-468 cells assessed tumor cell growth at 10^-5 M; parameters: scale not given: the % may be the effect or the level left; procedure, shortened: as §2
[10] = test system: MDA-MB-435; assay: Growth inhibition of human MDA-MB-435 cells assessed tumor cell growth at 10^-5 M; parameters: scale not given: the % may be the effect or the level left; procedure, shortened: as §2
[11] = test system: SK-MEL-2; assay: Growth inhibition of human SK-MEL-2 cells
[12] = test system: MCF7; assay: Growth inhibition of human MCF7 cells assessed tumor cell growth at 10^-5 M; parameters: scale not given: the % may be the effect or the level left; procedure, shortened: as §2
[13] = test system: SN12C; assay: Growth inhibition of human SN12C cells assessed tumor cell growth at 10^-5 M; parameters: scale not given: the % may be the effect or the level left; procedure, shortened: as §2
[14] = test system: MDA-MB-231; assay: Growth inhibition of human MDA-MB-231 cells
[15] = test system: U-251; assay: Growth inhibition of human U251 cells
[16] = test system: CCRF-CEM; assay: Growth inhibition of human CCRF-CEM cells assessed tumor cell growth at 10^-5 M; parameters: scale not given: the % may be the effect or the level left; procedure, shortened: as §2
[17] = test system: CCRF-CEM; assay: Growth inhibition of human CCRF-CEM cells
[18] = test system: Malme-3M; assay: Growth inhibition of human MALME-3M cells assessed tumor cell growth at 10^-5 M; parameters: scale not given: the % may be the effect or the level left; procedure, shortened: as §2
[19] = test system: CAKI-1; assay: Growth inhibition of human Caki1 cells assessed tumor cell growth at 10^-5 M; parameters: scale not given: the % may be the effect or the level left; procedure, shortened: as §2
[20] = test system: HT-29; assay: Growth inhibition of human HT-29 cells
[21] = test system: OVCAR-3; assay: Growth inhibition of human OVCAR3 cells assessed tumor cell growth at 10^-5 M; parameters: scale not given: the % may be the effect or the level left; procedure, shortened: as §2
[22] = test system: EKVX; assay: Growth inhibition of human EKVX cells
[23] = test system: HOP-62; assay: Growth inhibition of human HOP62 cells assessed tumor cell growth at 10^-5 M; parameters: scale not given: the % may be the effect or the level left; procedure, shortened: as §2
[24] = test system: NCI-H23; assay: Growth inhibition of human NCI-H23 cells assessed tumor cell growth at 10^-5 M; parameters: scale not given: the % may be the effect or the level left; procedure, shortened: as §2
[25] = test system: HT-29; assay: Growth inhibition of human HT-29 cells assessed tumor cell growth at 10^-5 M; parameters: scale not given: the % may be the effect or the level left; procedure, shortened: as §2
[26] = test system: NCI-H322M; assay: Growth inhibition of human NCI-H322M cells assessed tumor cell growth at 10^-5 M; parameters: scale not given: the % may be the effect or the level left; procedure, shortened: as §2
[27] = test system: A498; assay: Growth inhibition of human A498 cells assessed tumor cell growth at 10^-5 M; parameters: scale not given: the % may be the effect or the level left; procedure, shortened: as §2
[28] = test system: HCT-116; assay: Growth inhibition of human HCT116 cells assessed tumor cell growth at 10^-5 M; parameters: scale not given: the % may be the effect or the level left; procedure, shortened: as §2
[29] = test system: COLO 205; assay: Growth inhibition of human COLO205 cells assessed tumor cell growth at 10^-5 M; parameters: scale not given: the % may be the effect or the level left; procedure, shortened: as §2
[30] = test system: PC-3; assay: Growth inhibition of human PC3 cells assessed tumor cell growth at 10^-5 M; parameters: scale not given: the % may be the effect or the level left; procedure, shortened: as §2
[31] = test system: A549; assay: Growth inhibition of human A549 cells
[32] = test system: NCI-H23; assay: Growth inhibition of human NCI-H23 cells
[33] = test system: A549; assay: Growth inhibition of human A549 cells assessed tumor cell growth at 10^-5 M; parameters: scale not given: the % may be the effect or the level left; procedure, shortened: as §2
[34] = test system: Malme-3M; assay: Growth inhibition of human MALME-3M cells
[35] = test system: SF-539; assay: Growth inhibition of human SF539 cells
[36] = test system: SR; assay: Growth inhibition of human SR cells assessed tumor cell growth at 10^-5 M; parameters: scale not given: the % may be the effect or the level left; procedure, shortened: as §1
[37] = test system: UACC-62; assay: Growth inhibition of human UACC62 cells
[38] = test system: HL-60(TB); assay: Growth inhibition of human HL-60(TB) cells
[39] = test system: OVCAR-3; assay: Growth inhibition of human OVCAR3 cells
[40] = test system: OVCAR-8; assay: Growth inhibition of human OVCAR8 cells
[41] = test system: MOLT-4; assay: Growth inhibition of human MOLT4 cells assessed tumor cell growth at 10^-5 M; parameters: scale not given: the % may be the effect or the level left; procedure, shortened: as §2
[42] = test system: NCI-H460; assay: Growth inhibition of human NCI-H460 cells assessed tumor cell growth at 10^-5 M; parameters: scale not given: the % may be the effect or the level left; procedure, shortened: as §2
[43] = test system: NCI-H226; assay: Growth inhibition of human NCI-H226 cells
[44] = test system: 786-0; assay: Growth inhibition of human 786-0 cells
[45] = test system: T47D; assay: Growth inhibition of human T47D cells assessed tumor cell growth at 10^-5 M; parameters: scale not given: the % may be the effect or the level left; procedure, shortened: as §1
[46] = test system: SF-295; assay: Growth inhibition of human SF295 cells assessed tumor cell growth at 10^-5 M; parameters: scale not given: the % may be the effect or the level left; procedure, shortened: as §2
[47] = test system: HCC 2998; assay: Growth inhibition of human HCC2998 cells assessed tumor cell growth at 10^-5 M; parameters: scale not given: the % may be the effect or the level left; procedure, shortened: as §2
[48] = test system: SNB-19; assay: Growth inhibition of human SNB19 cells
[49] = test system: NCI-H322M; assay: Growth inhibition of human NCI-H322M cells
[50] = test system: KM12; assay: Growth inhibition of human KM12 cells assessed tumor cell growth at 10^-5 M; parameters: scale not given: the % may be the effect or the level left; procedure, shortened: as §2
[51] = test system: RXF 393; assay: Growth inhibition of human RXF393 cells assessed tumor cell growth at 10^-5 M; parameters: scale not given: the % may be the effect or the level left; procedure, shortened: as §2
[52] = test system: DU-145; assay: Growth inhibition of human DU145 cells assessed tumor cell growth at 10^-5 M; parameters: scale not given: the % may be the effect or the level left; procedure, shortened: as §2
[53] = test system: SW-620; assay: Growth inhibition of human SW620 cells
[54] = read-out: LC50 (the source's name)

CC1=NN(c2cccc(Cl)c2)C(=O)/C1=C\c1c(O)ccc2ccccc12
GI50 [1]: > 100 µM | CC50 [1, 54]: > 100 µM | GI50 [2]: > 100 µM | CC50 [2, 54]: > 100 µM | Activity [3]: 79.99% | Activity [4]: 4.08% | GI50 [5]: > 100 µM | CC50 [5, 54]: > 100 µM | GI50 [6]: 17.7 µM | CC50 [6, 54]: > 100 µM | Activity [7]: -66.84% | GI50 [8]: 70.7 µM | CC50 [8, 54]: > 100 µM | Activity [9]: 34.53% | Activity [10]: 20.68% | GI50 [11]: 21.8 µM | CC50 [11, 54]: > 100 µM | Activity [12]: 3.07% | Activity [13]: 23.59% | GI50 [14]: 36.3 µM | CC50 [14, 54]: > 100 µM | GI50 [15]: 40.7 µM | CC50 [15, 54]: > 100 µM | Activity [16]: 36.33% | GI50 [17]: 97.7 µM | CC50 [17, 54]: > 100 µM | Activity [18]: 58.97% | Activity [19]: 34.96% | GI50 [20]: > 100 µM | CC50 [20, 54]: > 100 µM | Activity [21]: 63.18% | GI50 [22]: > 100 µM | CC50 [22, 54]: > 100 µM | Activity [23]: -64.07% | Activity [24]: -1.95% | Activity [25]: 13.48% | Activity [26]: 84.08% | Activity [27]: 107.38% | Activity [28]: 8.69% | Activity [29]: -80.64% | Activity [30]: 33.03% | GI50 [31]: > 100 µM | CC50 [31, 54]: > 100 µM | GI50 [32]: > 100 µM | LC50 (concentration killing 50% of cells) [32]: > 100 µM | Activity [33]: 60.45% | GI50 [34]: 29.5 µM | CC50 [34, 54]: > 100 µM | GI50 [35]: 10 nM | CC50 [35, 54]: > 100 µM | Activity [36]: 29.7% | GI50 [37]: 39.8 µM | CC50 [37, 54]: > 100 µM | GI50 [38]: > 100 µM | CC50 [38, 54]: > 100 µM | GI50 [39]: 58.8 µM | CC50 [39, 54]: > 100 µM | GI50 [40]: > 100 µM | CC50 [40, 54]: > 100 µM | Activity [41]: 44.19% | Activity [42]: 79.03% | GI50 [43]: 47.8 µM | CC50 [43, 54]: > 100 µM | GI50 [44]: 21.3 µM | CC50 [44, 54]: > 100 µM | Activity [45]: 2.21% | Activity [46]: 25.62% | Activity [47]: -22.22% | GI50 [48]: 45.7 µM | CC50 [48, 54]: > 100 µM | GI50 [49]: > 100 µM | CC50 [49, 54]: > 100 µM | Activity [50]: 21.17% | Activity [51]: -76.85% | Activity [52]: 35.43% | GI50 [53]: > 100 µM | CC50 [53, 54]: > 100 µM
